This is an account of results in the array DNA melting data of Ke et al. (doi:10.1101/2024.01.08.574731).

A short description of data set [1]: melting temperature; fluorescence melt of hairpins on a sequencing array, two-state fit, raised by 9.35 °C to match UV melts. The note with it: sodium 0.088 M. The method in brief:
(§1)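 Cy3 signals were normalised both to pre-quench Cy3 and to control constructs. They came from library hairpins carrying annealed Cy3 and quencher oligos on a sequenced MiSeq flow cell, imaged in 50 mM Na-HEPES pH 8.0, 25 mM NaCl, in 2.5 °C steps up to 60 °C. Bootstrapped two-state fits gave melting temperature and folding enthalpy, and four replicates were combined by inverse variance. Fitted temperatures were then raised by 9.35 °C to match UV melts.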

The nature of data set [2]: folding enthalpy; higher = less favourable; fluorescence melt of hairpins on a sequencing array, two-state fit. The following applies: sodium 0.088 M. The method in brief:
as §1

With CGTGCTCGGAAACGAACG (((..(((....)))))), the Tm in data set [1] is 21.2 °C. In addition, the folding enthalpy in data set [2] is -5.98 kcal/mol.
Take CGTGGTCGGAAACGAACG (((..(((....)))))): the Tm in data set [1] came to 30.5 °C. Further, the folding enthalpy in data set [2] is -16.3 kcal/mol.
On the same counts, the results for CGTGTACGGAAACGTACG (((..(((....)))))) are 46 °C and -8.98 kcal/mol.
With CGTGTCCGGAAACGGACG (((..(((....)))))), in data set [1], the Tm was determined as 48.1 °C. The folding enthalpy in data set [2] was -7.66 kcal/mol.
Consider CGTGTCGGAAACGATACG (((.(((....))).))), for which the Tm in data set [1] came to 53.2 °C. Moreover, the folding enthalpy in data set [2] was -39.1 kcal/mol.
With CGTGTGCGGAAACGCACG (((..(((....)))))), in data set [1], the Tm amounted to 54.5 °C. Further, the folding enthalpy in data set [2] was -6.54 kcal/mol.
On to CGTTACGGAAACGTCACG (((.(((....))).))), for which the Tm in data set [1] was determined as 44.5 °C. The folding enthalpy in data set [2] is -23.6 kcal/mol.
With CGTTCGGAAACGAACACG ((((((....)))..))), in data set [1], the Tm is 39.1 °C. Besides, the folding enthalpy in data set [2] is -11.5 kcal/mol.
Regarding CGTTCGGAAACGACTACG ((((((....)))..))), the Tm in data set [1] turned out to be 29 °C. Further, the folding enthalpy in data set [2] was -12.6 kcal/mol.
With CGTTCGGAAACGATACG ((((((....))).))), the Tm in data set [1] was 42.1 °C. The folding enthalpy in data set [2] was -27.1 kcal/mol.
For CGTTCGGAAACGATTACG ((((((....)))..))), in that order: 35.7 °C and -18.1 kcal/mol.
CGTTGACGGAAACGTACG (((..(((....)))))): in data set [1], the Tm came out at 43.2 °C. In data set [2], the folding enthalpy is -18.8 kcal/mol.
For the sequence CTAACTGAAAAGTTAG ((((((....)))))), the Tm in data set [1] is 45.9 °C. Also, the folding enthalpy in data set [2] is -23.3 kcal/mol.
On the same counts, the results for CTAGAGAAATCTAG (((((....))))) are 26.2 °C and -7.95 kcal/mol.
Regarding CTCGGGAAACCGAG (((((....))))), the Tm in data set [1] is 56.1 °C. The folding enthalpy in data set [2] was -23.9 kcal/mol.
CTCTCGAAAGAGAG (((((....))))): in data set [1], the Tm came to 53.3 °C. Also, the folding enthalpy in data set [2] is -21.5 kcal/mol.
On to CTTAGGAAACTAAG (((((....))))), for which the Tm in data set [1] stood at 33.4 °C. Further, in data set [2], the folding enthalpy is -11.4 kcal/mol.
CTTCAGAAATGAAG (((((....))))): the Tm in data set [1] is 36 °C. In addition, in data set [2], the folding enthalpy was -11.5 kcal/mol.
On the same counts, the results for CTTCGGAAACGAAG (((((....))))) are 50.3 °C and -20.9 kcal/mol.
On to CTTGGGAAACCAAG (((((....))))), for which, in data set [1], the Tm stood at 45.9 °C. In addition, in data set [2], the folding enthalpy is -22.4 kcal/mol.
On to GAAAAAACGAAAGTTTTC (((..(((....)))))), for which the Tm in data set [1] came out at 30.9 °C. For the same sequence, the folding enthalpy in data set [2] was -13.4 kcal/mol.
As to GAAAAACGAAAGTTTTC (((.(((....)))))), the Tm in data set [1] was determined as 36.9 °C. Also, the folding enthalpy in data set [2] is -15.7 kcal/mol.
As for GAAAACGAAAGTTCTTC ((((((....))).))), in data set [1], the Tm was found to be 36.1 °C. Also, the folding enthalpy in data set [2] was -17.8 kcal/mol.
Consider GAAAACGAAAGTTCTTTC ((((((....)))..))), for which the Tm in data set [1] turned out to be 28.9 °C. Further, the folding enthalpy in data set [2] is -15.9 kcal/mol.
For the sequence GAAAAGCGAAAGCTCTTC (((.(((....))).))), the Tm in data set [1] was determined as 36.5 °C. Further, the folding enthalpy in data set [2] is -15.4 kcal/mol.
As for GAAAAGGAAACTTTTC ((((((....)))))), the Tm in data set [1] is 39.7 °C. Besides, in data set [2], the folding enthalpy is -25.2 kcal/mol.
On to GAAAAGGGAAACCTTTTC (((((((....))))))), for which, in data set [1], the Tm came out at 50.6 °C. Further, the folding enthalpy in data set [2] was -38.8 kcal/mol.
Take GAAACACCGAAAGGTTTC (((..(((....)))))): the Tm in data set [1] stood at 31.9 °C. Also, the folding enthalpy in data set [2] was -17.4 kcal/mol.
Turning to GAAACACGAAAGTGTTC (((.(((....)))))), in data set [1], the Tm was 44 °C. Further, the folding enthalpy in data set [2] was -12.7 kcal/mol.
On to GAAACAGGAAACTGTTTC (((((((....))))))), for which the Tm in data set [1] stood at 55.5 °C. The folding enthalpy in data set [2] was -41.9 kcal/mol.
Turning to GAAACCGAAAGGTGCTTC ((((((....)))..))), the Tm in data set [1] was 43.5 °C. The folding enthalpy in data set [2] was -19.4 kcal/mol.
GAAACCGAAAGGTGTTTC ((((((....)))..))): in data set [1], the Tm came out at 35.9 °C. Further, the folding enthalpy in data set [2] is -13.2 kcal/mol.
As for GAAACCGAAAGGTTTTTC ((((((....)))..))), the Tm in data set [1] amounted to 48.8 °C. Besides, the folding enthalpy in data set [2] was -15.6 kcal/mol.
On to GAAACCGGAAACGGTTCC (.(((((....))))).), for which the Tm in data set [1] came out at 41.4 °C. The folding enthalpy in data set [2] is -13.4 kcal/mol.
Turning to GAAAGACGAAAGTCGTTC (((.(((....))).))), the Tm in data set [1] amounted to 46 °C. Moreover, the folding enthalpy in data set [2] is -15.1 kcal/mol.
With GAAAGCCGAAAGGCATTC (((.(((....))).))), the Tm in data set [1] was determined as 45.9 °C. For the same sequence, the folding enthalpy in data set [2] is -15.2 kcal/mol.
In the case of GAAAGCCGAAAGGCCTTC (((.(((....))).))), the Tm in data set [1] is 41.4 °C. In addition, the folding enthalpy in data set [2] is -14.4 kcal/mol.
